Test results from ChEMBL document CHEMBL1122898, “Antiulcer agents. 1. Gastric antisecretory and cytoprotective properties of substituted imidazo[1,2-a]pyridines” (1985).

Assays:
Format in all cases: functional
[1] = test system: Rattus norvegicus; assay: Gastric antisecretory activity in the pylorus-ligated rat and the reduction in acid output was measured after 4 hr by intraperitoneal (ip) administration of 40 mg/kg dose.
How it was run: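 Male Charles River CD rats, 150–200 g, fasted 24 h. Pylorus ligated under Brevital anesthesia. 40 mg/kg given ip in 2.5% Tween 80 at ligation. Stomach contents collected at 4 h and titrated with 0.1 N NaOH to pH 7.0. % inhibition from mean AO, 6 treated vs 8 control rats. Student's t test.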

[2] = test system: Canis familiaris; assay: Inhibition of histamine stimulated gastric acid secretion in adult mongrel dogs at dose 5 mg/kg given intravenously; details: Canis lupus familiaris, Stomach, route intravenous
How it was run: (§1)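 Dogs with Heidenhain pouches, 12–18 kg, fasted 18 h. Compound given iv in 3 mL or by gavage in 5 mL of 0.4% methylcellulose/saline, 1 h after infusion start. 30-min collections titrated. Summed 3-h AO against the same dog's control AO gives % inhibition. Usually one dog per compound.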

[3] = test system: Canis familiaris; assay: Inhibition of histamine stimulated gastric acid secretion in adult mongrel dogs at dose 8 mg/kg given orally; details: Canis lupus familiaris, Stomach, route oral; how it was run: as §1
[4] = species: Rattus norvegicus; assay: Oral gastric cytoprotective activity in the rat against ethanol-induced lesions; details: Stomach
How it was run: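 Rats fasted and water-deprived for 20 h. Compound given orally, 1–30 mg/kg in 0.4% methylcellulose/saline, 30 min before 1 mL absolute ethanol po. Killed 1 h after ethanol. Linear hemorrhagic lesion lengths totalled per stomach, expressed as group mean. ED50 by linear regression.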

[5] = test system: Canis familiaris; assay: Inhibition of histamine stimulated gastric acid secretion in adult mongrel dogs at dose 2 mg/kg given intravenously; details: Canis lupus familiaris, Stomach, route intravenous; how it was run: as §1
[6] = test system: Canis familiaris; assay: Inhibition of histamine stimulated gastric acid secretion in mongrel dogs following 4 mg/kg p.o. administration.; details: Canis lupus familiaris, Stomach, route oral; how it was run: as §1

Row | Compound | inhibition in vivo at 40 mg/kg [1] | inhibition in vivo at 5 mg/kg [2] | inhibition in vivo at 8 mg/kg [3] | ED50 [4] | inhibition in vivo at 2 mg/kg [5] | inhibition in vivo at 4 mg/kg [6]
1 | Cc1nc2c(OCc3cccc(C(F)(F)F)c3)cccn2c1CC#N | 61% | 30% | 38% | 6.5 mg/kg |  | 
2 | Cc1nc2c(COc3ccccc3)cccn2c1C | 48% |  | 21% | 6 mg/kg | 44% | 
3 | CCc1nc2c(OCc3ccccc3)cccn2c1C | 79% |  | 27% | 9.8 mg/kg | 78% | 
4 | Cc1nc2c(OCc3ccccc3)cccn2c1COC(=O)c1cccnc1 | 87% | 88% | 0% |  |  | 
5 | Cc1nc2c(OCc3ccccc3)cccn2c1Br | 26% | 63% | 0% |  |  | 
6 | Cc1nc2c(OCc3ccccc3)cccn2c1COC(=O)C(C)(C)C | 48% |  | 12% | 8 mg/kg | 43% | 
7 | CC(=O)OCc1c(C)nc2c(OCc3ccccc3)cccn12 | 88% | 87% | 24% | 5.5 mg/kg | 54% | 
8 | Cc1nc2c(S(=O)(=O)Cc3ccccc3)cccn2c1CC#N | 9% | 6% |  | 16 mg/kg |  | 
9 | Cc1nc2c(SCc3ccccc3)cccn2c1CC#N | 22% | 89% | 2% | 7 mg/kg |  | 
10 | c1ccc(COc2cccn3c4c(nc23)CCC4)cc1 | 26% | 0% |  |  |  | 
11 | Cc1nc2c(OCc3ccccc3)cccn2c1CC(=S)N(C)C | 21% | 0% |  |  |  | 
12 | COc1ccc(COc2cccn3c(CC#N)c(C)nc23)cc1 | 25% |  | 7% |  | 43% | 13%
13 | Cc1nc2c(OCc3ccccc3)cccn2c1COC(=O)N(C)C | 75% | 23% | 49% |  |  | 
14 | Cc1nc2c(OCc3ccccc3)cccn2c1C[S+](C)[O-] (stereo unspecified) | 0% | 18% |  |  |  | 
15 | Cc1nc2c(OCc3ccccc3)cccn2c1Cl | 93% | 37% | 43% |  |  | 
16 | Cc1nc2c(OCc3ccccc3)cccn2c1CC(N)=O | 28% | 46% |  | 27 mg/kg |  | 0%
17 | Cc1nc2c(N(C)Cc3ccccc3)cccn2c1CC#N | 94% |  |  |  | 46% | 23%
18 | COCc1c(C)nc2c(OCc3ccccc3)cccn12 | 99% | 29% | 37% |  |  | 
19 | C/N=C(/S)Cc1c(C)nc2c(OCc3ccccc3)cccn12 | 7% | 0% |  |  |  | 
20 | CCOCc1c(C)nc2c(OCc3ccccc3)cccn12 | 84% | 35% | 0% |  |  | 
21 | Cc1nc2c(OCc3ccc(Cl)c(Cl)c3)cccn2c1CC#N | 42% |  | 23% | 6 mg/kg | 89% | 16%
22 | Cc1nc2c(OCCCc3ccccc3)cccn2c1CC#N | 64% | 80% | 8% | 4.3 mg/kg |  | 
23 | Cc1nc2c(OCc3ccncc3)cccn2c1CC#N | 51% | 36% |  | 2.6 mg/kg |  | 
24 | Cc1nc2c(OCc3cccc4ccccc34)cccn2c1CC#N | 0% | 78% | 15% | 9.8 mg/kg |  | 
25 | Cc1nc2c(OCc3ccccc3)cccn2c1CS(C)(=O)=O | 61% | 0% |  |  |  | 
26 | Cc1nc2c(OCc3ccccc3)cccn2c1C(C)C#N (stereo unspecified) | 74% |  | 1% | 2.9 mg/kg | 4% | 
27 | Cc1nc2c(Oc3ccccc3)cccn2c1CC#N | 24% | 0% |  | 3.4 mg/kg |  | 
28 | c1ccc(COc2cccn3c4c(nc23)CCCC4)cc1 |  |  | 28% |  | 24% | 
29 | CSCc1c(C)nc2c(OCc3ccccc3)cccn12 | 29% | 8% |  |  |  | 
30 | COC(=O)Cc1c(C)nc2c(OCc3ccccc3)cccn12 | 23% | 16% |  |  |  | 
